From ChEMBL document CHEMBL1150264, “Design and microwave-assisted synthesis of novel macrocyclic peptides active at melanocortin receptors: discovery of potent and selective hMC5R receptor antagonists” (J Med Chem, 2008) come the findings set out here.

Molecules are shown by their SMILES. The source made the active and inactive calls. The calls are words filed in the database; no cut-off is given here.

Assay [1] concerns the target T1, Melanocortin receptor 3 (Homo sapiens, UniProt P41968). Nature of the assay: Agonist activity at human melanocortin 3 receptor expressed in HEK293 cells assessed as cAMP accumulation at 10 uM realtive to MT2. It is filed as functional, cell-based. A digest of the protocol: (§1)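 cAMP accumulation assay in stably transfected HEK293 cells: 0.5 mM IBMX preincubation, 3 min ligand exposure at 37 °C, [3H]cAMP/PKA binding read-out against a standard curve. The cAMP produced at 10 μM ligand is expressed as percent of that produced by 10 μM MT-II (% max effect).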
In general terms: Cyclic AMP is a second messenger, typically raised through Gs and lowered through Gi signalling.

The target in assay [2] is T2, Melanocyte-stimulating hormone receptor (Homo sapiens, UniProt Q01726). The assay can be described thus: Agonist activity at human melanocortin 1 receptor expressed in HEK293 cells assessed as cAMP accumulation at 10 uM realtive to MT2. It is filed as functional, cell-based. The procedure, abridged: as §1
Target sequence in this assay (Q01726 whole entry, looked up): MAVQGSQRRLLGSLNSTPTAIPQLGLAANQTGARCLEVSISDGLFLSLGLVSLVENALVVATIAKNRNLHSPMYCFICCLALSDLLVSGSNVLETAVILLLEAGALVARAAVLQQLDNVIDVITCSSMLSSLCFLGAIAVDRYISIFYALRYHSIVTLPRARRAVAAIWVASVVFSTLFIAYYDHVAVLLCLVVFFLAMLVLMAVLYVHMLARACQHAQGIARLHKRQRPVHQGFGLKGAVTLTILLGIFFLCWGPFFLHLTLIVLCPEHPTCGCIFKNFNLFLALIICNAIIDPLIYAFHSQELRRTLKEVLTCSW
Assay [3] has as its target T3, Melanocortin receptor 5 (Homo sapiens, UniProt P33032). Nature of the assay: Agonist activity at human melanocortin 5 receptor expressed in HEK293 cells assessed as cAMP accumulation at 10 uM realtive to MT2. It is filed as functional, cell-based. A digest of the protocol:
as §1

The target of assay [4] is T1, Melanocortin receptor 3. Nature of the assay: Displacement of [125I]-[Nle4, D-Phe7]alpha-MSH from human melanocortin 3 receptor expressed in HEK293 cells at 10 uM. It is filed as cell-based. In general terms: Loss of bound radioactivity is the signal in a displacement assay; it reports binding, not function.
The target of assay [5] is T3, Melanocortin receptor 5. The assay can be described thus: Agonist activity at human melanocortin 5 receptor expressed in HEK293 cells assessed as cAMP accumulation at 10 uM. It counts as functional, cell-based. The procedure, abridged: as §1
For assay [6], the target named is T4, Melanocortin receptor 4 (Homo sapiens, UniProt P32245). The assay can be described thus: Agonist activity at human melanocortin 4 receptor expressed in HEK293 cells assessed as cAMP accumulation at 10 uM. It is filed as functional, cell-based. The procedure, abridged: as §1
T4 sequence (P32245 whole entry): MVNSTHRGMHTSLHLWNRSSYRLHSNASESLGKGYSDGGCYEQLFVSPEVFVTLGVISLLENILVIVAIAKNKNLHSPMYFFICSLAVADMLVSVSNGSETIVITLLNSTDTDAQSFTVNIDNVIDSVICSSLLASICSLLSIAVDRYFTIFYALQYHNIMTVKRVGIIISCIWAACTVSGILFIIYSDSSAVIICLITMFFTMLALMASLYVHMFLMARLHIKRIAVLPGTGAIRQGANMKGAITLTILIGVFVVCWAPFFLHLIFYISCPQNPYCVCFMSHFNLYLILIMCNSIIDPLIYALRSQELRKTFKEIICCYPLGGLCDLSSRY
Assay [7] has as its target T4, Melanocortin receptor 4. Nature of the assay: Agonist activity at human melanocortin 4 receptor expressed in HEK293 cells assessed as cAMP accumulation at 10 uM realtive to MT2. It is filed as functional, cell-based. The procedure, abridged: as §1
The target of assay [8] is T2, Melanocyte-stimulating hormone receptor. The assay can be described thus: Displacement of [125I]-[Nle4, D-Phe7]alpha-MSH from human melanocortin 1 receptor expressed in HEK293 cells at 10 uM. It is filed as cell-based.
Target sequence in this assay (Q01726 whole entry, looked up): as the sequence (Q01726 whole entry, looked up) above
For assay [9] the target is unchanged. Nature of the assay: Agonist activity at human melanocortin 1 receptor expressed in HEK293 cells assessed as cAMP accumulation at 10 uM. It counts as functional, cell-based. A digest of the protocol:
as §1
Target sequence in this assay (Q01726 whole entry, looked up): as above

Assay [10] deals with T3, Melanocortin receptor 5. The assay can be described thus: Displacement of [125I]-[Nle4, D-Phe7]alpha-MSH from human melanocortin 5 receptor expressed in HEK293 cells at 10 uM. It counts as cell-based.
The target of assay [11] is T1, Melanocortin receptor 3. The assay can be described thus: Agonist activity at human melanocortin 3 receptor expressed in HEK293 cells assessed as cAMP accumulation at 10 uM. It counts as functional, cell-based. The procedure, abridged:
as §1

For assay [12], the target named is T4, Melanocortin receptor 4. Nature of the assay: Displacement of [125I]-[Nle4, D-Phe7]alpha-MSH from human melanocortin 4 receptor expressed in HEK293 cells at 10 uM. It counts as cell-based.
Assay [13] has as its target T1, Melanocortin receptor 3. Nature of the assay: Displacement of [125I]-[Nle4, D-Phe7]alpha-MSH from human melanocortin 3 receptor expressed in HEK293 cells. It counts as cell-based. The procedure, abridged: (§2)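 Whole HEK293 cells stably expressing each hMCR, seeded 48 h before assay (50000 cells/well), washed in MEM with 25 mM bicarbonate. Cells incubated 40 min at 37 °C with unlabeled peptide plus [125I]-NDP-α-MSH (33.06 pM, 20000 cpm/well) in MEM, 25 mM HEPES pH 7.4, 0.2% BSA, 1 mM 1,10-phenanthroline, leupeptin, bacitracin. Cells washed, lysed with NaOH/Triton X-100, and gamma-counted. IC50 by nonlinear fit, two experiments in triplicate […].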

Assay [14] concerns the target T1, Melanocortin receptor 3. The assay can be described thus: Agonist activity at human melanocortin 3 receptor expressed in HEK293 cells assessed as cAMP accumulation. It is filed as functional, cell-based. A digest of the protocol:
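Stably transfected HEK293 cells seeded 48 h before assay (50000 cells/well), rinsed, preincubated 1 min at 37 °C in Earle's balanced salt solution with 0.5 mM IBMX, then given peptide at varying concentrations for 3 min at 37 °C. Stopped with ice-cold Tris/EDTA and boiling 7 min. cAMP measured by [3H]cAMP competition for PKA against a standard curve. EC50 by nonlinear least-squares fit, mean of two experiments in triplicate.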

In assay [15] the target is T2, Melanocyte-stimulating hormone receptor. Nature of the assay: Displacement of [125I]-[Nle4, D-Phe7]alpha-MSH from human melanocortin 1 receptor expressed in HEK293 cells. It counts as cell-based. A digest of the protocol: as §2
Target sequence in this assay (Q01726 whole entry): as the sequence (Q01726 whole entry, looked up) above

T3 sequence (P33032 whole entry): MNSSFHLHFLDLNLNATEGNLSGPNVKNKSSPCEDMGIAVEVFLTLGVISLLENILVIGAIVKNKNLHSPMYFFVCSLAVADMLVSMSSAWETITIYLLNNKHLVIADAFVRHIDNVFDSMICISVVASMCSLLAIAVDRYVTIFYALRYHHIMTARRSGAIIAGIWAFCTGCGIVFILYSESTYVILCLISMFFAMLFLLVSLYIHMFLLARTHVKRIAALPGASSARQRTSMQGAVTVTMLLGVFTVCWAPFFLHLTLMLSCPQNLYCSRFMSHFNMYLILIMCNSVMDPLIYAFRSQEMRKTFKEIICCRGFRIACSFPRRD
T1 sequence (P41968 whole entry): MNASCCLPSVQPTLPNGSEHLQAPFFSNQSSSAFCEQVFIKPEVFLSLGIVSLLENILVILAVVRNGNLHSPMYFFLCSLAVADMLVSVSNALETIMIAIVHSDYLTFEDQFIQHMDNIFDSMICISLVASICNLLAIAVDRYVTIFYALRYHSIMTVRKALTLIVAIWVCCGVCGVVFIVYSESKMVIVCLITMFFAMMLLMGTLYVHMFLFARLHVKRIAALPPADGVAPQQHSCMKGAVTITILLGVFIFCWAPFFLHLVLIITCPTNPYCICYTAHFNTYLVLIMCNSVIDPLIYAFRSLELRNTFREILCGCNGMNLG

As for `N=C(N)NCCC[C@@H]1NC(=O)[C@H](CCCNC(N)=O)NC(=O)[C@H](Cc2cnc[nH]2)NC(=O)c2cc([N+](=O)[O-])ccc2SC[C@@H](C(N)=O)NC(=O)[C@H](Cc2c[nH]c3ccccc23)NC1=O`, the Activity (on Melanocortin receptor 3 [1]; in [2]; on Melanocortin receptor 5 [3]; on Melanocortin receptor 4 [7]) was 0% each time. Also, the result (on Melanocortin receptor 3 [4]; on Melanocortin receptor 5 [5]; on Melanocortin receptor 4 [6]; in assay [8]; in [9]; at Melanocortin receptor 5 [10]) was inactive. Further, the result at Melanocortin receptor 3 [11] and on Melanocortin receptor 4 [12] was inactive.
`N=C(N)NCCC[C@@H]1NC(=O)[C@@H](Cc2ccccc2)NC(=O)[C@H](Cc2cnc[nH]2)NC(=O)c2cc([N+](=O)[O-])ccc2SC[C@@H](C(N)=O)NC(=O)[C@H](Cc2ccc3ccccc3c2)NC1=O`: the Activity was over 100% on Melanocortin receptor 3 [1], 110% in [2], 0% on Melanocortin receptor 5 [3] and 3% on Melanocortin receptor 4 [7]. The outcome on Melanocortin receptor 5 [5] and on Melanocortin receptor 4 [6] was inactive.
With `N=C(N)NCCC[C@@H]1NC(=O)[C@@H](Cc2ccccc2)NC(=O)[C@H](Cc2cnc[nH]2)NC(=O)c2cc([N+](=O)[O-])ccc2SC[C@@H](C(N)=O)NC(=O)[C@@H](Cc2ccccc2)NC1=O`, the Activity (on Melanocortin receptor 3 [1]; in [2]; on Melanocortin receptor 5 [3]; on Melanocortin receptor 4 [7]) was 0% in each case. Besides, the result (on Melanocortin receptor 3 [4]; on Melanocortin receptor 5 [5]; on Melanocortin receptor 4 [6]; in assay [8]; in assay [9]; at Melanocortin receptor 5 [10]) was inactive. Moreover, the result at Melanocortin receptor 3 [11] and on Melanocortin receptor 4 [12] was inactive.
Usually IC50 stands for the concentration that gives 50% inhibition. A higher IC50 goes with weaker potency in that assay. In turn, `NCCCC[C@@H]1NC(=O)[C@@H](Cc2ccccc2)NC(=O)[C@H](Cc2cnc[nH]2)NC(=O)c2cc([N+](=O)[O-])ccc2SC[C@@H](C(N)=O)NC(=O)[C@H](Cc2c[nH]c3ccccc23)NC1=O` yielded an IC50 at Melanocortin receptor 3 [13] of over 1000 nM. Also, the Activity (at Melanocortin receptor 3 [1]; in assay [2]; on Melanocortin receptor 5 [3]; on Melanocortin receptor 4 [7]) was 0% each time. Also, the result (at Melanocortin receptor 5 [5]; on Melanocortin receptor 4 [6]; in assay [8]; in [9]; at Melanocortin receptor 5 [10]; at Melanocortin receptor 3 [11]) was inactive. Further, on Melanocortin receptor 4 [12], the result was inactive.
On to `N=C(N)NCCC[C@@H]1NC(=O)[C@@H](Cc2ccccc2)NC(=O)[C@H](Cc2cnc[nH]2)NC(=O)c2cc([N+](=O)[O-])ccc2SC[C@@H](C(N)=O)NC(=O)[C@@H](Cc2ccc3ccccc3c2)NC1=O`, for which the Activity on Melanocortin receptor 3 [1] was 75%; in [2] it was 0%; on Melanocortin receptor 5 [3] it was 0%; on Melanocortin receptor 4 [7] it was 0%. Besides, the result (at Melanocortin receptor 5 [5]; on Melanocortin receptor 4 [6]; in [8]; in [9]; on Melanocortin receptor 5 [10]; at Melanocortin receptor 4 [12]) was inactive.
For the compound `NCCC[C@@H]1NC(=O)[C@@H](Cc2ccccc2)NC(=O)[C@H](Cc2cnc[nH]2)NC(=O)c2cc([N+](=O)[O-])ccc2SC[C@@H](C(N)=O)NC(=O)[C@H](Cc2c[nH]c3ccccc23)NC1=O`, the Activity (on Melanocortin receptor 3 [1]; in assay [2]; at Melanocortin receptor 5 [3]; on Melanocortin receptor 4 [7]) was 0% each time. For the same compound, the outcome (at Melanocortin receptor 3 [4]; on Melanocortin receptor 5 [5]; at Melanocortin receptor 4 [6]; in assay [8]; in [9]; at Melanocortin receptor 5 [10]) was inactive. Moreover, the outcome at Melanocortin receptor 3 [11] and on Melanocortin receptor 4 [12] was inactive.
By EC50 is commonly meant the concentration needed to bring the measured effect to its halfway point. The compound `NC(=O)[C@@H]1CSc2ccc([N+](=O)[O-])cc2C(=O)N[C@@H](Cc2cnc[nH]2)C(=O)N[C@H](Cc2ccccc2)C(=O)N[C@@H](CCCN=C(N)N)C(=O)N[C@H](Cc2ccc3ccccc3c2)C(=O)N1` gave an IC50 at Melanocortin receptor 3 [13] of over 8000 nM. The EC50 at Melanocortin receptor 3 [14] is 330 nM.
`N=C(N)NCCC[C@@H]1NC(=O)[C@H](Cc2ccc(N)cc2)NC(=O)[C@H](Cc2cnc[nH]2)NC(=O)c2cc([N+](=O)[O-])ccc2SC[C@@H](C(N)=O)NC(=O)[C@H](Cc2c[nH]c3ccccc23)NC1=O`: the Activity on Melanocortin receptor 3 [1] amounted to 5%; in assay [2], 9%; at Melanocortin receptor 5 [3] it was 0%; at Melanocortin receptor 4 [7], 0%. The outcome at Melanocortin receptor 5 [5], at Melanocortin receptor 4 [6], at Melanocortin receptor 5 [10] and on Melanocortin receptor 4 [12] was inactive.
As for `N=C(N)NCCC[C@@H]1NC(=O)[C@@H](Cc2ccccc2)NC(=O)[C@H]2CCCN2C(=O)c2cc([N+](=O)[O-])ccc2SC[C@@H](C(N)=O)NC(=O)[C@H](Cc2c[nH]c3ccccc23)NC1=O`, the Activity (on Melanocortin receptor 3 [1]; in [2]; on Melanocortin receptor 5 [3]; at Melanocortin receptor 4 [7]) was 0% in each case. Besides, the result (on Melanocortin receptor 3 [4]; at Melanocortin receptor 5 [5]; at Melanocortin receptor 4 [6]; in assay [9]; at Melanocortin receptor 5 [10]; at Melanocortin receptor 3 [11]) was inactive. For the same compound, the result at Melanocortin receptor 4 [12] was inactive. Besides, in [15] (hek293), the IC50 was over 1500 nM.
In the case of `N=C(N)NCCC[C@@H]1NC(=O)[C@@H](Cc2ccccc2)NC(=O)[C@H](Cc2cnc[nH]2)NC(=O)c2cc([N+](=O)[O-])ccc2SC[C@@H](C(N)=O)NC(=O)[C@H](Cc2c[nH]c3ccccc23)NC1=O`, the Activity (at Melanocortin receptor 3 [1]; in assay [2]; on Melanocortin receptor 5 [3]; at Melanocortin receptor 4 [7]) was 100% in each case.
On Melanocortin receptor 3 [13], `N=C(N)NCCC[C@H]1NC(=O)[C@@H](Cc2ccccc2)NC(=O)[C@H](Cc2cnc[nH]2)NC(=O)c2cc([N+](=O)[O-])ccc2SC[C@@H](C(N)=O)NC(=O)[C@H](Cc2c[nH]c3ccccc23)NC1=O` yielded an IC50 of over 10000 nM. In addition, the Activity (at Melanocortin receptor 3 [1]; in assay [2]; at Melanocortin receptor 5 [3]; on Melanocortin receptor 4 [7]) was 0% in each case. In addition, the outcome (at Melanocortin receptor 5 [5]; on Melanocortin receptor 4 [6]; in assay [8]; in assay [9]; at Melanocortin receptor 5 [10]; on Melanocortin receptor 3 [11]) was inactive. In addition, on Melanocortin receptor 4 [12], the result was inactive.
On to `N=C(N)NCCC[C@@H]1NC(=O)[C@@H](Cc2ccccc2)NC(=O)[C@H](Cc2cnc[nH]2)NC(=O)c2cc([N+](=O)[O-])ccc2SC[C@@H](C(N)=O)NC(=O)[C@H](Cc2ccccc2)NC1=O`, for which the Activity (on Melanocortin receptor 3 [1]; in assay [2]; on Melanocortin receptor 5 [3]; at Melanocortin receptor 4 [7]) was 0% throughout. In addition, the outcome (on Melanocortin receptor 3 [4]; on Melanocortin receptor 5 [5]; on Melanocortin receptor 4 [6]; in assay [9]; on Melanocortin receptor 5 [10]; at Melanocortin receptor 3 [11]) was inactive. At Melanocortin receptor 4 [12], the result was inactive. Also, the IC50 in assay [15] was over 1000 nM.
Turning to `N=C(N)NCCC[C@@H]1NC(=O)[C@@H](Cc2ccc3ccccc3c2)NC(=O)[C@H](Cc2cnc[nH]2)NC(=O)c2cc([N+](=O)[O-])ccc2SC[C@@H](C(N)=O)NC(=O)[C@H](Cc2c[nH]c3ccccc23)NC1=O`, the Activity is 0% on Melanocortin receptor 3 [1], over 100% in [2], 0% at Melanocortin receptor 5 [3] and 0% on Melanocortin receptor 4 [7]. In addition, the outcome at Melanocortin receptor 5 [5], on Melanocortin receptor 4 [6], on Melanocortin receptor 3 [11] and on Melanocortin receptor 4 [12] was inactive.
